Bioassay records as filed in PubChem.
procasp7 counter – counter-screen for procaspase-3 activators: activators of human procaspase-7 | P55210 | recombinant procaspase-7, Ac-DEVD-pNA absorbance 405 nm; D23A/D198A/D206A triple mutant, cannot self-cleave; scale: DMSO 0, 5 µM enzyme 100 | activation, % at 8.5 µM | 330,000 tested, 0.093% active | AID 463210;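 active = percent activation above the screen-wide mean plus 3 SD, cut at about 25% in these data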
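Assay system: Uncleavable procaspase-7 mutant enzyme; Input: 2 µM procaspase-7 mutant as dispensed; Also added: DEVD-pNA substrate; Medium: Zinc-free HEPES pH 7.4 with 300 mM NaCl, 0.01% Triton X-100; Timing: 1 h compound preincubation, 2 h substrate cleavage, 25 °C; Measured by: Epi-absorbance of released pNA at 405 nm, two timepoints.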
LYPLA2 inh – blocks human lysophospholipase 2, a PME1 counter-screen. O95372. recombinant LYPLA2, FP-Rh probe fluorescence polarization. inhibition, % at 5.9 µM. 320,000 tested, 0.38% active;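 active = inhibition above the screen-wide mean plus 3 SD, limit set per campaign, cut at about 26% in these data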;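 also: 0% = LYPLA2 with DMSO and 100% = wells lacking LYPLA2 enzyme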
Target sequence (O95372 whole entry, looked up): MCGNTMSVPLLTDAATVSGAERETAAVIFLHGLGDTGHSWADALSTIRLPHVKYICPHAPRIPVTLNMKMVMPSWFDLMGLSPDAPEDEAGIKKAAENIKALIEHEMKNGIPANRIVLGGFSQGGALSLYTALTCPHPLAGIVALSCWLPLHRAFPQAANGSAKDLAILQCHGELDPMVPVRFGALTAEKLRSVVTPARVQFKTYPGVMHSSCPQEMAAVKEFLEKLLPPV
PREPL inh – inhibitors of human prolyl oligopeptidase-like enzyme PREPL; Q4J6C6; recombinant PREPL, fluorescence polarization activity-based probe; inhibition, % at 5.96 µM; 320,000 tested, 0.68% active; AID 2751;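 also: 0% = enzyme with DMSO and 100% = wells lacking enzyme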
procasp3 activ – procaspase-3 (human) activation | P42574 | recombinant procaspase-3 D3A, Ac-DEVD-pNA absorbance 405 nm | activation, % at 8.5 µM | 330,000 tested, 0.11% active | AID 463141;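 active = activation above the mean of all tested compounds plus 3 SD, cut at about 21% in these data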;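 also: 0% = DMSO alone and 100% = DMSO wells spiked with extra 5 µM PC-3 D3A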
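Technique: 405 nm absorbance of p-nitroaniline, reads at 0 and 120 min; Test system: Procaspase-3 D3A mutant; Incubation: 1 h enzyme-compound preincubation, then 2 h substrate reaction, 25 °C; Repeats: singlicate, each compound tested once; Benchmarks: low control DMSO wells, high control DMSO plus 5 µM PC-3 D3A.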
LYPLA1 inh – LYPLA1 (human) inhibition in PME1 counter-screen; recombinant LYPLA1, FP-Rh probe fluorescence polarization; O75608; 320,000 tested, 0.16% active; inhibition, % at 5.9 µM; AID 2174;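 active = inhibition above the mean of all tested compounds plus 3 SD, set per campaign, cut at about 14% in these data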;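 also: inhibitors block serine hydrolase probe labeling of LYPLA1 so polarization falls; 0% = enzyme with DMSO and 100% = wells lacking LYPLA1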
Target sequence (O75608 whole entry, looked up): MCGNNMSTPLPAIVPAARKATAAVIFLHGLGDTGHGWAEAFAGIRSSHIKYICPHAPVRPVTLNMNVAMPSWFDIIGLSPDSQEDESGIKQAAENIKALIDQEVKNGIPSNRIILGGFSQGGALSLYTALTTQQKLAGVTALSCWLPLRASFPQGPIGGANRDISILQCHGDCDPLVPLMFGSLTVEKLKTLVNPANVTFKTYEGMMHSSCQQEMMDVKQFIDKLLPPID
PREPL confirm – human PREPL inhibition, confirmation. shares compounds with PREPL inh. recombinant PREPL, fluorescence polarization activity probe. inhibition, % at 5.96 µM. 2,000 tested, 67% active. AID 2803;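 also: 0% = protein with DMSO and 100% = wells lacking protein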
An asterisk follows results filed as active; x = not tested or not shown. Compounds with a hit are over-represented: about 1.1% of the library has one in this group of screens. Rule as the data show it, unless noted: active = inhibition above about 43%; inactive = the rest.

SMILES	procasp7 counter	LYPLA2 inh	PREPL inh	procasp3 activ	LYPLA1 inh	PREPL confirm
Cn1c(=O)[nH]c(=O)c2c1nc(CN1CCN(c3cccc(Cl)c3)CC1)n2CCN1CCOCC1	6	-4	46*	0	-3	42
Nc1cc(F)ccc1N1CCCCCC1	5	0	43*	-7	-1	26
Cc1c(C)n(C)c2ccc(C(=O)NCCCN3CCN(c4ccccc4F)CC3)cc12	8	7	44*	8	1	42
CCOc1cc(N2CCOCC2)c(OCC)cc1NC(=O)COC(=O)CCc1c[nH]c2ccccc12	-3	0	76*	-2	-6	69*
O=C1OC[C@@H]2CCCN2C(=O)[C@H](CC(=O)N(CCO)Cc2ccccc2)C/C=C\C[C@H]1Cc1ccc(F)cc1	-2	x	51*	2	x	39
CCOc1cc(/C=C2\C(=O)N(c3ccc(C(N)=O)cc3)N=C2C)ccc1OC(=O)c1cccs1	6	15	58*	-1	1	91*
CCN(CC)c1ccc2c(O)cc(=O)oc2c1	-6	4	29	-5	-1	x
Cc1ccc(N(CC(=O)N2CCCCCC2)S(=O)(=O)c2ccccc2)cc1	-2	1	11	-3	1	x
Cc1ccc2cc(C#N)c(NCCNC(=S)NCCCN(C)C)nc2c1C	-7	-4	-19	2	-7	x
CCn1nc(C)c(CNC(=O)c2cc(COc3cncc(Cl)c3)on2)c1C	2	9	-7	6	-3	x
CC(=O)N1CCN(c2ccc(OC[C@H]3CO[C@](Cn4ccnc4)(c4ccc(Cl)cc4Cl)O3)cc2)CC1	0	8	61*	6	-2	64*
COc1ccccc1[C@H]1C(c2ccc(F)cc2)=NN(c2ccccc2)[C@@H]1CO	13	x	x	10	x	x
O=C(CCc1ccccc1F)N1CCN(c2ccc(C(F)(F)F)cn2)CC1	1	25	-21	6	1	x
CC(C)(C)c1ccc(-c2nc3[nH]c(=O)cc(NC(=O)c4ccco4)n3n2)cc1	3	0	1	1	-3	x
CCOc1cc(/C=C2/C(=N)N3C(=NC2=O)SN=C3S(C)(=O)=O)ccc1OC(=O)c1ccco1	2	0	52*	5	2	71*
CNC[C@@H]1Oc2ccc(NC(=O)Nc3cccc4ccccc34)cc2C(=O)N([C@@H](C)CO)C[C@@H]1C	-1	x	50*	-1	x	46*
Cc1ccc(-c2csc(=Nc3cccnc3)n2CCCN2CCCC2=O)cc1C	-1	6	49*	-4	1	54*
CC1CC(C)CN(C(=O)C(C)N2CCN(S(=O)(=O)c3ccccc3F)CC2)C1 (stereo not drawn)	3	x	20	2	x	x
CN1CCc2c(sc3c2C(=O)NC(c2cn(Cc4ccccc4)c4ccccc24)N3)C1 (stereo not drawn)	-8	-12	55*	-6	-6	61*
Cc1c(CN(C)C)c2c(n1Cc1ccccc1)C(=O)c1ccc(Br)cc1-2	6	4	54*	6	2	50*
Cc1c(C#N)c(N=CN(C)C)c(C(=O)c2ccc(Br)cc2)n1-c1ccc(Cl)cc1	-4	2	48*	-11	1	53*
CC(C)C[C@@H]1CN=C(N)N1C[C@@H]1CCCN1C[C@@H](C(C)C)N1C[C@@H](Cc2ccccc2)N(CCCC2CCCC2)C1=N	8	x	60*	3	x	51*
COc1ccc(C(=O)COC(=O)c2ccc3c(c2)OCO3)c(OC)c1	15	13	9	3	0	x
O=C1C(Cl)=C(NCCCN2CCOCC2)C(=O)N1CCc1ccccc1	-6	3	12	-2	0	x
CCCCN1C(=N)N([C@@H](C)CN2CCC[C@H]2CN2C(N)=NC[C@@H]2Cc2ccccc2)C[C@H]1Cc1ccccc1	-10	x	54*	1	x	44*
O=C1/C(=N\S(=O)(=O)c2cccs2)C([n+]2ccc(CCCc3ccccc3)cc2)=C([O-])c2ccccc21	-2	3	69*	-16	1	70*
CC(C)(C)[C@H]1COC(=O)[C@@H](Cc2ccc(F)cc2)CC/C=C/C[C@@H](CC(=O)N[C@H](CO)Cc2ccccc2)C(=O)N1	12	x	47*	4	x	41
O=C(Cn1nc(CNc2ccc(Br)cc2)[n+]2c1CCCCC2)c1ccc([N+](=O)[O-])cc1	1	5	62*	7	-3	44*
